Reference: article PMC2808857 (Journal of clinical pharmacology, 2009)
Like-named read-outs stand apart in the source and are kept apart here.

Tests used:
[1] = format: in vivo, human; conditions: for AUC / Cmax / T1/2 / Tmax / Urine excretion, %dose: mean (range); for Urine excretion, %dose: urine 0-24 hr
How it was run: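 Patients with refractory solid tumors took the capsule with water after overnight fasting. Plasma was drawn predose and at 0.5, 1, 2, 4, 6, 9, 12, 24, 32 and 48 h, then stored at −70°C. Drug was extracted into ethyl acetate and quantified by LC–ESI single-quadrupole MS (LLOQ 5 ng/ml). Parameters were noncompartmental per patient, with Cmax and Tmax as observed. Renal clearance = Ae,0–24/AUC0–24.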

[2] = Population pharmacokinetic analysis
[3] = system: patients with advanced refractory solid tumors; experiment: Toxicity assessment; format: in vivo, human
[4] = system: patients with refractory metastatic solid tumors; experiment: Response to therapy; format: in vivo, human
How it was run: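 Patients with refractory metastatic solid tumors received oral test compound once daily (5–40 mg/day dose escalation), taken with water after overnight fasting. Dosing was initially continuous over 28-day cycles, then amended to 21 days on and 7 days off. Treatment continued until progression or toxicity. Measurable disease was assessed by RECIST, with radiographic studies at end of cycle 3 and every other cycle thereafter.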

[5] = cited from earlier work
[6] = 5 mg single oral dose, cycle 1 day 1, n=2
[7] = 10 mg single oral dose, cycle 1 day 1, n=6
[8] = 15 mg single oral dose, cycle 1 day 1, n=3
[9] = 20 mg single oral dose, cycle 1 day 1, n=9
[10] = 25 mg single oral dose, cycle 1 day 1, n=6
[11] = 30 mg single oral dose, cycle 1 day 1, n=8
[12] = 35 mg single oral dose, cycle 1 day 1, n=6
[13] = 40 mg single oral dose, cycle 1 day 1, n=3

(α -(3-aminophthalimido) glutarimide) [lenalidomide]
AUC [1, 6]: 302 (257, 346) ng·hr/ml | Cmax [1, 6]: 80 (66, 93) ng/ml | T1/2 [1, 6]: 2.7 (2.1, 3.3) hr | Tmax [1, 6]: 0.75 (0.5, 1) hr | AUC [1, 7]: 571 (256–1415) ng·hr/ml | Cmax [1, 7]: 107 (59–163) ng/ml | T1/2 [1, 7]: 3.1 (2.4–4.2) hr | Tmax [1, 7]: 1 (0.5– 4) hr | AUC [1, 8]: 1090 (712–1391) ng·hr/ml | Cmax [1, 8]: 195 (174–224) ng/ml | Tmax [1, 8]: 2 (1–4) hr | AUC [1, 9]: 1901 (239–4093) ng·hr/ml | Cmax [1, 9]: 343 (64–621) ng/ml | T1/2 [1, 9]: 3.1 (1.9–7.8) hr | Tmax [1, 9]: 1 (0.5–6.1) hr | AUC [1, 10]: 3820 (1081–11363) ng·hr/ml | Cmax [1, 10]: 451 (311–631) ng/ml | T1/2 [1, 10]: 5.3 (1.6–15.9) hr | Tmax [1, 10]: 1.5 (0.5–8.9) hr | AUC [1, 11]: 4040 (844–15445) ng·hr/ml | Cmax [1, 11]: 593 (69–1315) ng/ml | T1/2 [1, 11]: 4.0 (3.2–14.2) hr | Tmax [1, 11]: 1.5 (0.5–6) hr | Urine excretion, %dose ([1]; 30 mg single oral dose, n=3): 47.0 (36.3–62.0) %dose | AUC [1, 12]: 5309 (3172–7062) ng·hr/ml | Cmax [1, 12]: 782 (594–969) ng/ml | T1/2 [1, 12]: 6.7 (3.7–14.5) hr | Tmax [1, 12]: 1 (0.5–4) hr | Urine excretion, %dose ([1]; 35 mg single oral dose, n=4): 54.6 (48.3–63.1) %dose | AUC [1, 13]: 3926 (3281–4656) ng·hr/ml | Cmax [1, 13]: 842 (648–1002) ng/ml | T1/2 [1, 13]: 4.1 (1.8–6.2) hr | Tmax [1, 13]: 1 (0.75–2) hr | Urine excretion, %dose ([1]; 40 mg single oral dose, n=2): 44.9 (43.8, 46.0) %dose | CL/F_renal as share of the total clearance ([1]; 9 patients): about 50% | amount of unchanged lenalidomide excreted into urine for 24 hours ([1]; 30-40 mg dose groups): 45–55 % of dose | mean half-life (T1/2) ([1]; across all doses 5-40 mg, oral): 3.9 h | time of peak plasma concentration ([1]; after single oral administration): around 1 hour | interpatient variability on total lenalidomide clearance ([2]; before inclusion of CLCr in the model): 70.6% | BSV of Tlag, Population Mean (95% CI) ([2]; final PopPK model): 30.0 (2.2 – 47.9) CV% | BSV of V/F, Population Mean (95% CI) ([2]; final PopPK model): 33.0 (1.0 – 48.0) CV% | BSV of ka, Population Mean (95% CI) ([2]; final PopPK model): 146 (95 – 184) CV% | Residual error, Population Mean (95% CI) ([2]; final PopPK model): 34.0 (26.9 – 40.0) CV% | Tlag, Population Mean (95% CI) ([2]; final PopPK model): 0.37 (0.30 – 0.43) hr | V/F, Population Mean (95% CI) ([2]; final PopPK model): 57.8 (49.4 – 66.2) L | ka, Population Mean (95% CI) ([2]; final PopPK model): 4.60 (0.66 – 8.54) 1/hr | CL/F, Mild RI, Population Mean (95% CI) ([2]; final PopPK model, 50 ≤ CLCr ≤ 80 mL/min): 136 (97 – 175) ml/min | CL/F, Normal renal function, Population Mean (95% CI) ([2]; final PopPK model, CLCr > 80 mL/min): 243 (193 – 297) ml/min | BSV of Tlag, Bootstrap Median (95% CI) ([2]; non-parametric bootstrap): 29.1 (4.5 – 65.1) CV% | BSV of V/F, Bootstrap Median (95% CI) ([2]; non-parametric bootstrap): 31.5 (14.5 – 52.4) CV% | BSV of ka, Bootstrap Median (95% CI) ([2]; non-parametric bootstrap): 143 (92 – 197) CV% | Residual error, Bootstrap Median (95% CI) ([2]; non-parametric bootstrap): 33.8 (27.4 – 40.9) CV% | Tlag, Bootstrap Median (95% CI) ([2]; non-parametric bootstrap): 0.37 (0.25 – 0.43) hr | V/F, Bootstrap Median (95% CI) ([2]; non-parametric bootstrap): 57.8 (51.3 – 66.7) L | ka, Bootstrap Median (95% CI) ([2]; non-parametric bootstrap): 4.67 (2.52 – 9.19) 1/hr | CL/F, Mild RI, Bootstrap Median (95% CI) ([2]; non-parametric bootstrap, 50 ≤ CLCr ≤ 80 mL/min): 136 (103 – 178) ml/min | CL/F, Normal renal function, Bootstrap Median (95% CI) ([2]; non-parametric bootstrap, CLCr > 80 mL/min): 243 (202 – 297) ml/min | dose-normalized AUC ([2]; patients with normal renal function): 75 ng·h/ml per mg | dose-normalized AUC ([2]; renally impaired subjects (mild RI)): 167 ng·h/ml per mg | patients with dose reductions ([3]; continuous doses, 4 out of 15 patients): 27% | Anemia, Grade 3, number of patients ([3]; continuous dosing (n=15)): 1 | Constipation, Grade 1, number of patients ([3]; continuous dosing (n=15)): 2 | Constipation, Grade 2, number of patients ([3]; continuous dosing (n=15)): 1 | Diarrhea, Grade 1, number of patients ([3]; continuous dosing (n=15)): 4 | Dizziness, Grade 1, number of patients ([3]; continuous dosing (n=15)): 3 | Dizziness, Grade 2, number of patients ([3]; continuous dosing (n=15)): 1 | Fatigue, Grade 1, number of patients ([3]; continuous dosing (n=15)): 4 | Fatigue, Grade 2, number of patients ([3]; continuous dosing (n=15)): 1 | Flatulence, Grade 1, number of patients ([3]; continuous dosing (n=15)): 3 | Hypotension, Grade 1, number of patients ([3]; continuous dosing (n=15)): 2 | Hypotension, Grade 3, number of patients ([3]; continuous dosing (n=15)): 1 | Nausea, Grade 1, number of patients ([3]; continuous dosing (n=15)): 4 | Neuropathic Sensory, Grade 1, number of patients ([3]; continuous dosing (n=15)): 4 | Neutropenia, Grade 1, number of patients ([3]; continuous dosing (n=15)): 1 | Neutropenia, Grade 2, number of patients ([3]; continuous dosing (n=15)): 3 | Neutropenia, Grade 3, number of patients ([3]; continuous dosing (n=15)): 2 | Pleural effusion, Grade 1, number of patients ([3]; continuous dosing (n=15)): 2 | Pruritus, Grade 1, number of patients ([3]; continuous dosing (n=15)): 5 | Pruritus, Grade 2, number of patients ([3]; continuous dosing (n=15)): 1 | Rash/desquamation, Grade 1, number of patients ([3]; continuous dosing (n=15)): 4 | SGPT, Grade 2, number of patients ([3]; continuous dosing (n=15)): 2 | Thrombosis, Grade 3, number of patients ([3]; continuous dosing (n=15)): 2 | Anemia, Grade 1, number of patients ([3]; intermittent dose (n=35)): 1 | Anemia, Grade 2, number of patients ([3]; intermittent dose (n=35)): 1 | Anemia, Grade 3, number of patients ([3]; intermittent dose (n=35)): 1 | Anorexia, Grade 1, number of patients ([3]; intermittent dose (n=35)): 3 | Anorexia, Grade 2, number of patients ([3]; intermittent dose (n=35)): 1 | Constipation, Grade 1, number of patients ([3]; intermittent dose (n=35)): 4 | Constipation, Grade 2, number of patients ([3]; intermittent dose (n=35)): 5 | Diarrhea, Grade 1, number of patients ([3]; intermittent dose (n=35)): 5 | Diarrhea, Grade 3, number of patients ([3]; intermittent dose (n=35)): 1 | Dizziness, Grade 1, number of patients ([3]; intermittent dose (n=35)): 8 | Dysgeusia, Grade 1, number of patients ([3]; intermittent dose (n=35)): 3 | Edema, Grade 1, number of patients ([3]; intermittent dose (n=35)): 4 | Fatigue, Grade 1, number of patients ([3]; intermittent dose (n=35)): 14 | Fever, Grade 1, number of patients ([3]; intermittent dose (n=35)): 4 | Hemolysis, Grade 2, number of patients ([3]; intermittent dose (n=35)): 1 | Hemolysis, Grade 4, number of patients ([3]; intermittent dose (n=35)): 1 | Infection, Grade 2, number of patients ([3]; intermittent dose (n=35)): 1 | Infection, Grade 3, number of patients ([3]; intermittent dose (n=35)): 2 | Insomnia, Grade 1, number of patients ([3]; intermittent dose (n=35)): 5 | Leukopenia, Grade 2, number of patients ([3]; intermittent dose (n=35)): 1 | Leukopenia, Grade 3, number of patients ([3]; intermittent dose (n=35)): 1 | Myalgia, Grade 1, number of patients ([3]; intermittent dose (n=35)): 5 | Myalgia, Grade 2, number of patients ([3]; intermittent dose (n=35)): 1 | Nausea, Grade 1, number of patients ([3]; intermittent dose (n=35)): 9 | Nausea, Grade 2, number of patients ([3]; intermittent dose (n=35)): 1 | Neutropenia, Grade 1, number of patients ([3]; intermittent dose (n=35)): 1 | Neutropenia, Grade 2, number of patients ([3]; intermittent dose (n=35)): 2 | Neutropenia, Grade 3, number of patients ([3]; intermittent dose (n=35)): 2 | Neutropenia, Grade 4, number of patients ([3]; intermittent dose (n=35)): 3 | Pleural effusion, Grade 1, number of patients ([3]; intermittent dose (n=35)): 2 | Pleural effusion, Grade 3, number of patients ([3]; intermittent dose (n=35)): 1 | Pruritus, Grade 1, number of patients ([3]; intermittent dose (n=35)): 4 | Pruritus, Grade 2, number of patients ([3]; intermittent dose (n=35)): 1 | Rash/desquamation, Grade 1, number of patients ([3]; intermittent dose (n=35)): 7 | Rash/desquamation, Grade 2, number of patients ([3]; intermittent dose (n=35)): 3 | Supraventricular arrythmia, Grade 4, number of patients ([3]; intermittent dose (n=35)): 1 | Thrombocytopenia, Grade 1, number of patients ([3]; intermittent dose (n=35)): 3 | Thrombocytopenia, Grade 3, number of patients ([3]; intermittent dose (n=35)): 2 | patients with dose reductions ([3]; intermittent doses, 7 out of 30 patients): 23% | dose up to which lenalidomide was well tolerated ([3]; intermittent dosing schedule, 21 days on, 7 days off): up to 35 mg/day | median time on-study of patients with stable disease ([4]; 12 patients, range 4 – 11): 5 months | complete or partial response ([4]; 44 evaluable patients): No complete or partial response was noted | patients with stable disease who had prostate cancer ([4]; of 12 patients with SD): 9 | unchanged lenalidomide excreted into urine, fraction of dose ([5]; healthy volunteers): two thirds | increase of lenalidomide exposure in mild RI over normal function ([5]; patients with multiple myeloma): 56%
